In ChEMBL document CHEMBL4052595, “Application of Residual Dipolar Couplings and Selective Quantitative NOE to Establish the Structures of Tetranortriterpenoids from Xylocarpus rumphii” (J Nat Prod, 2017):
Activity calls are given as the source filed them.

Key:
Format in all cases: functional, cell-based
CAKI-1 = assay: Growth inhibition of human Caki1 cells at 10^-5 M incubated for 48 hrs by sulforhodamine B assay
Summary of the method: (§1)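 Run in the NCI59 one-dose cell-line screen, with each compound tested at a single concentration of 1 × 10−5 M.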

UACC-62 = assay: Growth inhibition of human UACC62 cells at 10^-5 M incubated for 48 hrs by sulforhodamine B assay
Summary of the method: (§2)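 Tested at a single concentration of 1 × 10−5 M as part of the NCI59 cell-line one-dose screen.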

MCF7 = assay: Growth inhibition of human MCF7 cells at 10^-5 M incubated for 48 hrs by sulforhodamine B assay; summary of the method: as §1
M14 = assay: Growth inhibition of human M14 cells at 10^-5 M incubated for 48 hrs by sulforhodamine B assay; summary of the method: as §1
IGROV-1 = assay: Growth inhibition of human IGROV1 cells at 10^-5 M incubated for 48 hrs by sulforhodamine B assay; summary of the method: as §1
MDA-MB-435 = assay: Growth inhibition of human MDA-MB-435 cells at 10^-5 M incubated for 48 hrs by sulforhodamine B assay; summary of the method: as §1
CCRF-CEM = assay: Growth inhibition of human CCRF-CEM cells at 10^-5 M incubated for 48 hrs by sulforhodamine B assay; summary of the method: as §1
HL-60(TB) = assay: Growth inhibition of human HL-60(TB) cells at 10^-5 M incubated for 48 hrs by sulforhodamine B assay
Summary of the method: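 Run in the NCI59 cell-line one-dose screen, with each compound tested at a single concentration of 1 × 10−5 M.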

A498 = assay: Growth inhibition of human A498 cells at 10^-5 M incubated for 48 hrs by sulforhodamine B assay; summary of the method: as §1
OVCAR-4 = assay: Growth inhibition of human OVCAR4 cells at 10^-5 M incubated for 48 hrs by sulforhodamine B assay; summary of the method: as §1
OVCAR-3 = assay: Growth inhibition of human OVCAR3 cells at 10^-5 M incubated for 48 hrs by sulforhodamine B assay; summary of the method: as §1
SW-620 = assay: Growth inhibition of human SW620 cells at 10^-5 M incubated for 48 hrs by sulforhodamine B assay; summary of the method: as §2
HCT-15 = assay: Growth inhibition of human HCT15 cells at 10^-5 M incubated for 48 hrs by sulforhodamine B assay; summary of the method: as §1
SK-MEL-2 = assay: Growth inhibition of human SK-MEL-2 cells at 10^-5 M incubated for 48 hrs by sulforhodamine B assay; summary of the method: as §1
HOP-92 = assay: Growth inhibition of human HOP92 cells at 10^-5 M incubated for 48 hrs by sulforhodamine B assay; summary of the method: as §1
SNB-19 = assay: Growth inhibition of human SNB19 cells at 10^-5 M incubated for 48 hrs by sulforhodamine B assay; summary of the method: as §1
SF-539 = assay: Growth inhibition of human SF539 cells at 10^-5 M incubated for 48 hrs by sulforhodamine B assay; summary of the method: as §1
LOX IMVI = assay: Growth inhibition of human LOXIMVI cells at 10^-5 M incubated for 48 hrs by sulforhodamine B assay; summary of the method: as §1
OVCAR-5 = assay: Growth inhibition of human OVCAR5 cells at 10^-5 M incubated for 48 hrs by sulforhodamine B assay; summary of the method: as §1
MDA-MB-231 = assay: Growth inhibition of human MDA-MB-231 cells at 10^-5 M incubated for 48 hrs by sulforhodamine B assay; summary of the method: as §1
NCI-H460 = assay: Growth inhibition of human NCI-H460 cells at 10^-5 M incubated for 48 hrs by sulforhodamine B assay; summary of the method: as §1
EKVX = assay: Growth inhibition of human EKVX cells at 10^-5 M incubated for 48 hrs by sulforhodamine B assay; summary of the method: as §1
SF-295 = assay: Growth inhibition of human SF295 cells at 10^-5 M incubated for 48 hrs by sulforhodamine B assay; summary of the method: as §1
TK-10 = assay: Growth inhibition of human TK10 cells at 10^-5 M incubated for 48 hrs by sulforhodamine B assay; summary of the method: as §2
SF-268 = assay: Growth inhibition of human SF268 cells at 10^-5 M incubated for 48 hrs by sulforhodamine B assay; summary of the method: as §1
786-0 = assay: Growth inhibition of human 786-0 cells at 10^-5 M incubated for 48 hrs by sulforhodamine B assay; summary of the method: as §1
MOLT-4 = assay: Growth inhibition of human MOLT4 cells at 10^-5 M incubated for 48 hrs by sulforhodamine B assay; summary of the method: as §1
BT-549 = assay: Growth inhibition of human BT549 cells at 10^-5 M incubated for 48 hrs by sulforhodamine B assay; summary of the method: as §1
NCI-H23 = assay: Growth inhibition of human NCI-H23 cells at 10^-5 M incubated for 48 hrs by sulforhodamine B assay; summary of the method: as §1
DU-145 = assay: Growth inhibition of human DU145 cells at 10^-5 M incubated for 48 hrs by sulforhodamine B assay; summary of the method: as §1
ACHN = assay: Growth inhibition of human ACHN cells at 10^-5 M incubated for 48 hrs by sulforhodamine B assay; summary of the method: as §1
COLO 205 = assay: Growth inhibition of human COLO205 cells at 10^-5 M incubated for 48 hrs by sulforhodamine B assay; summary of the method: as §1
SK-OV-3 = assay: Growth inhibition of human SKOV3 cells at 10^-5 M incubated for 48 hrs by sulforhodamine B assay; summary of the method: as §1
HT-29 = assay: Growth inhibition of human HT-29 cells at 10^-5 M incubated for 48 hrs by sulforhodamine B assay; summary of the method: as §1
KM12 = assay: Growth inhibition of human KM12 cells at 10^-5 M incubated for 48 hrs by sulforhodamine B assay; summary of the method: as §1
HCT-116 = assay: Growth inhibition of human HCT116 cells at 10^-5 M incubated for 48 hrs by sulforhodamine B assay; summary of the method: as §1
NCI-H322M = assay: Growth inhibition of human NCI-H322M cells at 10^-5 M incubated for 48 hrs by sulforhodamine B assay; summary of the method: as §1
NCI-H226 = assay: Growth inhibition of human NCI-H226 cells at 10^-5 M incubated for 48 hrs by sulforhodamine B assay; summary of the method: as §1
NCI-H522 = assay: Growth inhibition of human NCI-H522 cells at 10^-5 M incubated for 48 hrs by sulforhodamine B assay; summary of the method: as §1
PC-3 = assay: Growth inhibition of human PC3 cells at 10^-5 M incubated for 48 hrs by sulforhodamine B assay; summary of the method: as §1
RXF 393 = assay: Growth inhibition of human RXF393 cells at 10^-5 M incubated for 48 hrs by sulforhodamine B assay; summary of the method: as §1
UO-31 = assay: Growth inhibition of human UO31 cells at 10^-5 M incubated for 48 hrs by sulforhodamine B assay; summary of the method: as §2
T47D = assay: Growth inhibition of human T47D cells at 10^-5 M incubated for 48 hrs by sulforhodamine B assay; summary of the method: as §2
RPMI-8226 = assay: Growth inhibition of human RPMI8226 cells at 10^-5 M incubated for 48 hrs by sulforhodamine B assay; summary of the method: as §1
U-251 = assay: Growth inhibition of human U251 cells at 10^-5 M incubated for 48 hrs by sulforhodamine B assay; summary of the method: as §2
NCI/ADR-RES = assay: Growth inhibition of human NCI/ADR-RES cells at 10^-5 M incubated for 48 hrs by sulforhodamine B assay; summary of the method: as §1
UACC-257 = assay: Growth inhibition of human UACC257 cells at 10^-5 M incubated for 48 hrs by sulforhodamine B assay; summary of the method: as §2
OVCAR-8 = assay: Growth inhibition of human OVCAR8 cells at 10^-5 M incubated for 48 hrs by sulforhodamine B assay; summary of the method: as §1
Hs-578T = assay: Growth inhibition of human Hs 578T cells at 10^-5 M incubated for 48 hrs by sulforhodamine B assay; summary of the method: as §1
SNB-75 = assay: Growth inhibition of human SNB75 cells at 10^-5 M incubated for 48 hrs by sulforhodamine B assay; summary of the method: as §1
HOP-62 = assay: Growth inhibition of human HOP62 cells at 10^-5 M incubated for 48 hrs by sulforhodamine B assay; summary of the method: as §1
SK-MEL-5 = assay: Growth inhibition of human SK-MEL-5 cells at 10^-5 M incubated for 48 hrs by sulforhodamine B assay; summary of the method: as §1
HCC 2998 = assay: Growth inhibition of human HCC2998 cells at 10^-5 M incubated for 48 hrs by sulforhodamine B assay; summary of the method: as §1
A549 = assay: Growth inhibition of human A549/ATCC cells at 10^-5 M incubated for 48 hrs by sulforhodamine B assay; summary of the method: as §1
SR = assay: Growth inhibition of human SR cells at 10^-5 M incubated for 48 hrs by sulforhodamine B assay; summary of the method: as §1
K562 = assay: Growth inhibition of human K562 cells at 10^-5 M incubated for 48 hrs by sulforhodamine B assay; summary of the method: as §1
SN12C = assay: Growth inhibition of human SN12C cells at 10^-5 M incubated for 48 hrs by sulforhodamine B assay; summary of the method: as §1
SK-MEL-28 = assay: Growth inhibition of human SK-MEL-28 cells at 10^-5 M incubated for 48 hrs by sulforhodamine B assay; summary of the method: as §1

Measured: growth inhibition (GI)

CC[C@H](C)C(=O)O[C@@H]1[C@@H]2[C@@H](OC(=O)[C@@H](C)CC)[C@@]34O[C@]2(O)[C@@](C)([C@@H](CC(=O)OC)C1(C)C)[C@H]3CC[C@]1(C)C4=CC(=O)O[C@H]1C1=CC(O)OC1=O (stereo partly specified)
inactive: CAKI-1 | UACC-62 | MCF7 | M14 | IGROV-1 | MDA-MB-435 | CCRF-CEM | HL-60(TB) | A498 | OVCAR-4 | OVCAR-3 | SW-620 | HCT-15 | SK-MEL-2 | HOP-92 | SNB-19 | SF-539 | LOX IMVI | OVCAR-5 | MDA-MB-231 | NCI-H460 | EKVX | SF-295 | TK-10 | SF-268 | 786-0 | MOLT-4 | BT-549 | NCI-H23 | DU-145 | ACHN | COLO 205 | SK-OV-3 | HT-29 | KM12 | HCT-116 | NCI-H322M | NCI-H226 | NCI-H522 | PC-3 | RXF 393 | UO-31 | T47D | RPMI-8226 | U-251 | NCI/ADR-RES | UACC-257 | OVCAR-8 | Hs-578T | SNB-75 | HOP-62 | SK-MEL-5 | HCC 2998 | A549 | SR | K562 | SN12C | SK-MEL-28

COC(=O)C[C@H]1[C@@]2(C)C[C@@]34O[C@@]5(C)O[C@]6([C@@H]7CC(=O)O[C@@H](c8ccoc8)[C@]7(C)CC[C@]6(O5)[C@@]13C)[C@@H](OC(C)=O)[C@@]4(OC(C)=O)[C@H]2OC(C)=O
inactive: CAKI-1 | UACC-62 | MCF7 | M14 | IGROV-1 | MDA-MB-435 | CCRF-CEM | HL-60(TB) | A498 | OVCAR-4 | OVCAR-3 | SW-620 | HCT-15 | SK-MEL-2 | HOP-92 | SNB-19 | SF-539 | LOX IMVI | OVCAR-5 | MDA-MB-231 | NCI-H460 | EKVX | SF-295 | TK-10 | SF-268 | 786-0 | MOLT-4 | BT-549 | NCI-H23 | DU-145 | ACHN | COLO 205 | SK-OV-3 | HT-29 | KM12 | HCT-116 | NCI-H322M | NCI-H226 | NCI-H522 | PC-3 | RXF 393 | UO-31 | T47D | RPMI-8226 | U-251 | NCI/ADR-RES | UACC-257 | OVCAR-8 | Hs-578T | SNB-75 | HOP-62 | SK-MEL-5 | HCC 2998 | A549 | SR | K562 | SN12C | SK-MEL-28
